Compounds with a hit are over-represented: about 1.3% of the library has one in this group of screens.
Diaph inh CS: inhibits diaphorase or chemically oxidizes, flagging diaphorase assay artifacts; diaphorase resazurin-to-resorufin fluorescence, NADH, 16 min; bacterial (C. kluyveri) enzyme, not human; inhibition, % at 20 µM; 190,000 compounds, 0.69% hits; AID 1217;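 active means primary screen inhibition at 20 µM above a set limit, cut at about 50% in these data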;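 further: plate controls were DMSO with full reaction for no effect and wells lacking NADH for full effect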
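System: Bacterial diaphorase enzyme (C. kluyveri) | Incubation: 16-min room-temperature incubation before reading | Benchmarks: No-NADH positive control and DMSO neutral control | Measured by: Resorufin fluorescence 544/590 nm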
PfGluPho inh: PfG6PD (Plasmodium falciparum) enzyme inhibition | PfGluPho enzyme, NADPH resazurin-diaphorase fluorescence | inhibition, % at 20 µM | 350,000 compounds, 0.78% hits | AID 504690;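 active means inhibition reaching at least a set limit at 20 µM in the primary screen, cut at about 59% in these data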;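 further: 0% = DMSO wells with substrate and 100% = DMSO wells lacking glucose-6-phosphate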
HKDC1 inhibitor: HKDC1 (human) hexokinase inhibition; 340,000 compounds, 0.16% hits; recombinant HKDC1, G6PDH/diaphorase resazurin coupled fluorescence; Q2TB90; inhibition, % at 20 µM;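 active means inhibition above about 35% when tested at 20 µM, limit read from the data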;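 further: plate controls were DMSO wells with enzyme for no effect and DMSO wells lacking enzyme for full effect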
Target sequence (Q2TB90 whole entry, looked up): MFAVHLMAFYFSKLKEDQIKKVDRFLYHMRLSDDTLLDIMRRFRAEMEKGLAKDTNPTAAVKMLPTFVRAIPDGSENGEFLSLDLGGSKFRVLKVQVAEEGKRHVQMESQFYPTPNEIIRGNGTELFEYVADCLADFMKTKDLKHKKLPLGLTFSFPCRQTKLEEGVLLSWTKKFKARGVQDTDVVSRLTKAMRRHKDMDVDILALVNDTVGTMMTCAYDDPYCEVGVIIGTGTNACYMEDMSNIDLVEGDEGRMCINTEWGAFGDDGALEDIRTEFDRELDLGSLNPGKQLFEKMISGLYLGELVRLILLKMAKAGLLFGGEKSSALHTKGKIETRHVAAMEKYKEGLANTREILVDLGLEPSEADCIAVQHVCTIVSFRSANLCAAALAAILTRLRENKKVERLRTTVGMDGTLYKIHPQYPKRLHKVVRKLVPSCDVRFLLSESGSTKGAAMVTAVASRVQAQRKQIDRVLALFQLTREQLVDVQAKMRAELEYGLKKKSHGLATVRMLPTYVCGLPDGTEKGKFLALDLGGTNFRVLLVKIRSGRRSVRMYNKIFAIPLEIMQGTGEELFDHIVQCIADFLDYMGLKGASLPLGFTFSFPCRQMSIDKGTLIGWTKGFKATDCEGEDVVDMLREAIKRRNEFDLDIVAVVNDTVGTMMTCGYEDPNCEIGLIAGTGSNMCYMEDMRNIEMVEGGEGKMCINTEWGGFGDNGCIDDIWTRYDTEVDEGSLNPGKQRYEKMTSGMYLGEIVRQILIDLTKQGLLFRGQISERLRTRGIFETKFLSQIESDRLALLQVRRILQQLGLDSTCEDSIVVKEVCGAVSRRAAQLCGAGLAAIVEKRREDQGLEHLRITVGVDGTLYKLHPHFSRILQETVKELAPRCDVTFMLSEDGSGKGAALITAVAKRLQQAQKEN
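Test system: recombinant HKDC1 (HK5) hexokinase enzyme, produced in-house; Amount: enzyme 5 µg/mL final; Buffer or medium: Tris pH 8.0 buffer with MgCl2, Tween-20, BSA, BME; Reagent: glucose and ATP substrates; Doses: 20 µM test compound, 1% DMSO; Incubation: 90 min reaction incubation at room temperature, dark; Detection: resorufin fluorescence at 613 nm.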
G6PDH CS: counter-screen for G6PDH assay hits: L. mesenteroides G6PDH inhibition. Purified L. mesenteroides G6PDH, diaphorase/resazurin coupled fluorescence, 45 min. inhibition, % at 5 µM. 200,000 compounds, 0.12% hits. AID 1020; in the data active means inhibition above about 50%
The depositor's hits bear a star; · = not tested or not shown.

SMILES	Diaph inh CS	PfGluPho inh	HKDC1 inhibitor	G6PDH CS
Cc1ccccc1NC(=O)c1sc2nc3c(c(-c4ccco4)c2c1N)CCC3	52.7*	12.9	5.7	6.3
CCOC(=O)/C(=N/Nc1ccccc1OC)N1CCCc2ccccc21	·	22.6	1.0	·
O=C1/C(=C/c2ccco2)SC(=S)N1C1CCS(=O)(=O)C1 (configuration not stated)	61.1*	7.3	-3.2	12.8
CCOc1ccc(-c2cn(-c3ccccc3OC)c(=S)[nH]2)cc1	·	13.8	5.6	·
COc1ccc(S(=O)(=O)/N=C2/C=CC(=O)C(C)=C2C)cc1	28.6	62.0*	51.8*	39.8
Cc1cc2cc(C)c3nnc(SCC(=O)NCc4ccc5c(c4)OCO5)n3c2cc1C	38.5	-3.4	31.4	6.0
CCc1c(C)[nH]c2ccc(OC)cc2c1=S	25.6	66.7*	10.3	15.9
COc1ccc(N=Cc2c(O)c3ccccc3n2C(C)=O)cc1	·	28.9	9.0	·
COC(=O)C1=C(C)N(C)C(=O)NC1c1cc2c(cc1[N+](=O)[O-])OCO2 (configuration not stated)	59.0*	29.5	0.9	10.0
O=c1c2cc(F)ccc2sn1-c1ccccc1	·	113.5*	2.9	·
O=C(c1cccs1)N1CCc2c([nH]c3ccccc23)C1c1ccccn1 (configuration not stated)	50.5*	4.8	7.0	12.0
CCNc1ccc(Br)cc(C(=O)/C=C/c2ccc(Cl)cc2Cl)c1=O	54.2*	24.9	26.1	21.3
CC(C)C(NC(=O)c1c(F)cccc1F)C(=O)NCc1ccc(S(=O)(=O)N2CCOCC2)cc1 (configuration not stated)	·	-7.6	-4.4	·
NC(=O)c1cc(NC(=O)c2ccc(NS(=O)(=O)c3cccs3)cc2)cc(C(N)=O)c1	·	-2.7	-6.1	·
CCCCN(C(=O)c1cc(S(=O)(=O)N2CCCCC2)ccc1Cl)c1c(N)n(CC(C)C)c(=O)[nH]c1=O	·	-0.1	-4.3	·
O=C(COc1ccccc1O)N1CCN(C(=O)c2ccco2)CC1	6.6	-7.0	-2.0	6.1
CCC(CC)C(=O)NCCc1cc2ccc(C)cc2[nH]c1=O	13.0	-0.5	-1.8	-10.4
CCOC(=O)c1ccc2c(c1)n(CC)c(/C=C/N(C)c1ccccc1)[n+]2CC	8.1	-4.5	15.3	-20.2
N#Cc1c2n(c3c(=S)nc[nH]c13)CCCCC2	54.3*	29.6	-1.6	4.5
CCC1CCCCN1CCCNC(=O)CCC(=O)N1CCOc2ccccc21 (configuration not stated)	·	-4.8	-5.0	·
CC1=CC(=O)c2ccccc2C1=O	-22.4	20.6	0.2	60.6*
C#Cc1ccc([C@H]2C=C(C(=O)N3CCN(Cc4ccc5c(c4)OCO5)CC3)O[C@@H](OCC)[C@@H]2CCCO)cc1	55.4*	19.6	-0.3	7.2
COc1ccc(CSCC(=O)N/N=C/c2ccc(OCC(=O)NCc3ccco3)cc2)cc1	25.3	-8.6	-1.4	-1.1
CCOc1ccc(C(=O)Nc2ccc(S(=O)(=O)N3C[C@@H]4C[C@@H](C3)c3cccc(=O)n3C4)cc2)cc1	·	6.5	-0.8	·
CCN1C/C(=C\c2cccc([N+](=O)[O-])c2)C(=O)/C(=C/c2cccc([N+](=O)[O-])c2)C1	2.5	38.0	42.5*	3.7
SMILES	Diaph inh CS	PfGluPho inh	HKDC1 inhibitor	G6PDH CS
O=C(COC(=O)CCSc1ccc(Cl)cc1)NCCc1ccccc1	55.0*	1.2	-1.5	-5.5
CCOC(=O)N1CCN(C2=Nc3cccc4cccc2c34)CC1	33.7	16.6	6.0	58.3*
O=C(O)c1cc2nc(-c3ccccc3)cc(C(F)(F)F)n2n1	-2.0	4.5	-0.1	1.0
Cc1ccc(S(=O)(=O)NNC(=O)CCC(=O)Nc2ccccc2Cl)cc1	·	-14.4	-4.4	·
Cc1onc(-c2ccccc2Cl)c1C(=O)NCc1cccnc1	12.8	0.0	4.1	-11.6
Cc1ccc(S(=O)(=O)NNc2ccccc2)c(C)c1	2.6	83.2*	-11.9	7.9
Cc1ccc(S(=O)(=O)/N=C2\C(=O)c3ccccc3C([O-])=C2n2cc[n+](CCC(C)C)c2)cc1	11.8	44.4	-0.1	52.7*
Cc1oc2c(c1C(=O)NCc1cccnc1)C(=O)c1ccccc1C2=O	-0.5	103.4*	27.1	59.1*
O=C(NCc1ccccc1C(F)(F)F)C1CCC(=O)N(C2CC2)C1 (configuration not stated)	·	14.3	-6.4	·
COc1cc(N2C(=O)C=CC2=O)c(OC)cc1Cl	·	72.1*	-6.5	·
O=[N+]([O-])c1ccccc1/C=C/C=N/n1c(-c2ccccc2)n[nH]c1=S	68.2*	15.1	14.2	0.6
CCN1C(=O)c2cccc3c(S(=O)(=O)Nc4ccccc4OC)ccc1c23	51.3*	-30.0	4.3	0.3

Bioassay records deposited in PubChem BioAssay by Sanford-Burnham Center for Chemical Genomics.
